Results reported in ChEMBL document CHEMBL1146075, “Synthesis and anti-BVDV activity of acridones as new potential antiviral agents” (J Med Chem, 2006).
Values after ≈ are worked out from the molar mass of the structure shown. Active and inactive are the calls of the source. No cut-off for these calls is given here.

Key:
[1] = tested on: Bovine viral diarrhea virus 1; test: Antiviral activity against BVDV NADL in MDBK cells; assay type: functional, organism-based; settings: Bovine viral diarrhea virus isolates and strains
Method in brief: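 MDBK cells seeded 20 × 10^3/well in MEM with 5% heat-inactivated FCS, confluent after 24 h; serial 3-fold compound dilutions added, then virus at MOI 0.5 (line 2: NADL F224S mutant). 5 days at 37 °C, then ethanol fixation and Giemsa staining. CPE scored microscopically 0–10 per well. EC50 by logarithmic interpolation; mean ± SD of at least three experiments.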

MDBK441 [2] = test: Cytotoxicity against MDBK cells; assay type: functional; settings: Bos taurus
Method in brief: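 Cells seeded the day before, then given serial compound dilutions and left to proliferate 3 days at 37 °C. MDBK: 10^4/well in MEM-FCS. Huh 5-2: 5 × 10^3/well in complete DMEM. Cell number read by MTS/PMS. CC50 is the concentration inhibiting cell growth by 50%.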

MDBK441 [3] = test: Selectivity index (CC50/EC50) for inhibition of BVDV NADL in MDBK cells; assay type: functional
Method in brief: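 SI = CC50/EC50. EC50 comes from a 5-day Giemsa-stained CPE assay in MDBK cells at MOI 0.5; CC50 from a 3-day MTS/PMS proliferation assay. Means of at least three experiments. Line 10 uses the NADL F224S mutant.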

Human alphaherpesvirus 1 = test: Antiviral activity against HSV1 KOS in E6SM cells; assay type: functional, organism-based
Human alphaherpesvirus 2 = test: Antiviral activity against HSV2 G in E6SM cells; assay type: functional, organism-based
Vaccinia virus = test: Antiviral activity against vaccinia virus in E6SM cells; assay type: functional, organism-based; settings: Orthopoxvirus vaccinia
[4] = tested on: Vesicular stomatitis virus; test: Antiviral activity against vesicular stomatitis virus in E6SM cells; assay type: functional, organism-based
Human betaherpesvirus 5 [5] = test: Antiviral activity against HCMV AD169 in human embryonic lung cells; assay type: functional, organism-based
Human betaherpesvirus 5 [6] = test: Antiviral activity against HCMV Davis in human embryonic lung cells; assay type: functional, organism-based
[7] = tested on: Respiratory syncytial virus; test: Antiviral activity against respiratory syncytial virus […] in HeLa cells; assay type: functional, organism-based
Coxsackievirus B4 = test: Antiviral activity against coxsackie virus B4 in vero cells; assay type: functional, organism-based
Human respirovirus 3 = test: Antiviral activity against parainfluenza3 virus in vero cells; assay type: functional, organism-based
[8] = tested on: Mammalian orthoreovirus 1; test: Antiviral activity against Reovirus1 in vero cells; assay type: functional, organism-based
Sindbis virus = test: Antiviral activity against sindbis virus in vero cells; assay type: functional, organism-based
Punta Toro virus = test: Antiviral activity against Punta Toro virus in vero cells; assay type: functional, organism-based
[9] = tested on: Human immunodeficiency virus 1; test: Antiviral activity against HIV1 3B in MT4 cells; assay type: functional, organism-based
[10] = tested on: Human immunodeficiency virus 2; test: Antiviral activity against HIV2 ROD in MT4 cells; assay type: functional, organism-based

Row | Compound | EC50 [1] [µg/mL] | CC50 (MDBK441 [2]) [µg/mL] | Selectivity index (MDBK441 [3]) | Activity (Human alphaherpesvirus 1) | Activity (Human alphaherpesvirus 2) | Activity (Vaccinia virus) | Activity [4] | Activity (Human betaherpesvirus 5 [5]) | Activity (Human betaherpesvirus 5 [6]) | Activity [7] | Activity (Coxsackievirus B4) | Activity (Human respirovirus 3) | Activity [8] | Activity (Sindbis virus) | Activity (Punta Toro virus) | Activity [9] | Activity [10]
1 | COc1cc(OC)c2c(=O)c3cc([N+](=O)[O-])c(N4CCN(c5ccccn5)CC4)cc3n(C)c2c1 | 18 (≈ 37.9 µM) | > 100 | >6 | inactive | inactive | inactive | inactive | inactive | inactive | inactive | inactive | inactive | inactive | inactive | inactive | inactive | inactive
2 | COc1cc(O)c2c(=O)c3cc(N)c(Cl)cc3n(C)c2c1 | – | > 33 | >47 | inactive | inactive | inactive | inactive | inactive | inactive | inactive | inactive | inactive | inactive | inactive | inactive | inactive | inactive
3 | Cn1c2cc(Cl)c(N)cc2c(=O)c2c(O)cc(O)cc21 | – | 5 (≈ 17.2 µM) | 13 | inactive | inactive | inactive | inactive | inactive | inactive | inactive | inactive | inactive | inactive | inactive | inactive | inactive | inactive
4 | COc1cc(O)c2c(=O)c3cc([N+](=O)[O-])c(Cl)cc3n(C)c2c1 | > 83 | 83 (≈ 248 µM) | 1 | inactive | inactive | inactive | inactive | inactive | inactive | inactive | inactive | inactive | inactive | inactive | inactive | inactive | inactive
5 | COc1cc(OC)c2c(=O)c3cc(N)c(N4CCN(c5ccccn5)CC4)cc3n(C)c2c1 | > 100 | > 100 | 1 | inactive | inactive | inactive | inactive | inactive | inactive | inactive | inactive | inactive | inactive | inactive | inactive | inactive | inactive
6 | COc1cc(O)c2c(=O)c3cc(N)c(N4CCN(c5ccccn5)CC4)cc3n(C)c2c1 | – | > 100 | >25 | inactive | inactive | inactive | inactive | inactive | inactive | inactive | inactive | inactive | inactive | inactive | inactive | inactive | inactive
